Assay [1] in a line: Inhibition of rice alpha-glucosidase assessed as glucose release by Glucose B-test. Also noted: species or system Oryza sativa. Summed up: (§1)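 Disaccharide substrate suited to each enzyme, at that enzyme's optimum pH. Released D-glucose was measured colorimetrically with the Glucose B-test.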
Assay [2] in a line: Inhibition of yeast alpha-glucosidase assessed as p-nitrophenol release by spectrophotometrically. More on the design: species or system Saccharomyces cerevisiae. Summed up:
(§2)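 Assayed with the appropriate p-nitrophenyl glycoside substrate at each enzyme's optimum pH.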

The nature of assay [3]: Inhibition of rat epididymis alpha-mannosidase assessed as p-nitrophenol release by spectrophotometrically.
The target of assay [4] is T1, Beta-mannosidase (Rattus norvegicus, UniProt Q4FZV0).
T1 sequence (Q4FZV0 whole entry): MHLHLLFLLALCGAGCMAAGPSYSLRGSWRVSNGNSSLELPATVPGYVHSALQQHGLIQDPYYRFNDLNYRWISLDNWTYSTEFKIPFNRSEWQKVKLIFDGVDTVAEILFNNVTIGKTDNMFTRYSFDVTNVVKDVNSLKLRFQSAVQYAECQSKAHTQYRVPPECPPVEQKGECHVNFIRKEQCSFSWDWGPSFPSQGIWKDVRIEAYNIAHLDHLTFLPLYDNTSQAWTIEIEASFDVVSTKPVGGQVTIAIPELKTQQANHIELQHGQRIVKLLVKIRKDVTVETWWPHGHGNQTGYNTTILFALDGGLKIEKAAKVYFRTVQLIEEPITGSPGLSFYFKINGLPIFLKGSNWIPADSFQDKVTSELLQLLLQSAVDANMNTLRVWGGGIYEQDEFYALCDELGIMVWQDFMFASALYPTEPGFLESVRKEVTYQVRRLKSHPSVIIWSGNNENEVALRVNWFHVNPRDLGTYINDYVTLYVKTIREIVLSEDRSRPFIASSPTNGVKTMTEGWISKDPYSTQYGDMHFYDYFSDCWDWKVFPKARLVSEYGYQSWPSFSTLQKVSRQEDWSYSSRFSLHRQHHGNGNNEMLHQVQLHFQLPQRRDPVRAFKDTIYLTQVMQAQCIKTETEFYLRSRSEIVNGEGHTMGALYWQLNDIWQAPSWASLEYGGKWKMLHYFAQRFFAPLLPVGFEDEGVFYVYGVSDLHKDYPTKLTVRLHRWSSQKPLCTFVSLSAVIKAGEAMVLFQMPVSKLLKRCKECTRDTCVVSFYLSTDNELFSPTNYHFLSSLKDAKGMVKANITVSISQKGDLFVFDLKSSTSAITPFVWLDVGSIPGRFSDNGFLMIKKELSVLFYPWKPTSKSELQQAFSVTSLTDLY
Put plainly: Inhibition of rat epididymis beta-mannosidase assessed as p-nitrophenol release by spectrophotometrically.

The target of assay [5] is Alpha-galactosidase (Coffea arabica) (UniProt Q42656). Description: Inhibition of coffee bean alpha-galactosidase assessed as p-nitrophenol release at 1000 uM by spectrophotometrically. The method, boiled down:
as §2

Assay [6] has as its target T2, Beta-galactosidase (Bos taurus) (UniProt Q58D55).
T2 sequence (whole entry): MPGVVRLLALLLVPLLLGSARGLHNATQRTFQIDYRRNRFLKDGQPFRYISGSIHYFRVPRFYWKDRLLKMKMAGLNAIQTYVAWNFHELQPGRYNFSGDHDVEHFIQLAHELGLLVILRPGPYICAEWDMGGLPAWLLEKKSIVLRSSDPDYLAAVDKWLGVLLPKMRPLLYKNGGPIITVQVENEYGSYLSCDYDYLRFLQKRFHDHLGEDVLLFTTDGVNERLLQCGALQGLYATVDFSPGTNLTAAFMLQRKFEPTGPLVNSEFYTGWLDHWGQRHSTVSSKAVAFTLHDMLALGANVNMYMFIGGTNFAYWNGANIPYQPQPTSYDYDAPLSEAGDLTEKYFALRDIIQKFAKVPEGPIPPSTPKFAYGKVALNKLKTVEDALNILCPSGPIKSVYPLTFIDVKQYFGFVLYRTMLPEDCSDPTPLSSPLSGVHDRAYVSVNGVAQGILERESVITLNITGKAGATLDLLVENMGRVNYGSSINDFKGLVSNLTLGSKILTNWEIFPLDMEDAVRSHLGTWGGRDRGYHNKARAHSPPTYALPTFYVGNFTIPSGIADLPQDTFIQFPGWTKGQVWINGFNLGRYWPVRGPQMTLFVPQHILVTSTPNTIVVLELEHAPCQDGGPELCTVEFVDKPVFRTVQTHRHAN
Description: Inhibition of bovine liver beta-galactosidase assessed as p-nitrophenol release at 1000 uM by spectrophotometrically. The method, boiled down: as §2

Assay [7] deals with T3, Tissue alpha-L-fucosidase (Bos taurus) (UniProt Q2KIM0).
T3 sequence (whole entry): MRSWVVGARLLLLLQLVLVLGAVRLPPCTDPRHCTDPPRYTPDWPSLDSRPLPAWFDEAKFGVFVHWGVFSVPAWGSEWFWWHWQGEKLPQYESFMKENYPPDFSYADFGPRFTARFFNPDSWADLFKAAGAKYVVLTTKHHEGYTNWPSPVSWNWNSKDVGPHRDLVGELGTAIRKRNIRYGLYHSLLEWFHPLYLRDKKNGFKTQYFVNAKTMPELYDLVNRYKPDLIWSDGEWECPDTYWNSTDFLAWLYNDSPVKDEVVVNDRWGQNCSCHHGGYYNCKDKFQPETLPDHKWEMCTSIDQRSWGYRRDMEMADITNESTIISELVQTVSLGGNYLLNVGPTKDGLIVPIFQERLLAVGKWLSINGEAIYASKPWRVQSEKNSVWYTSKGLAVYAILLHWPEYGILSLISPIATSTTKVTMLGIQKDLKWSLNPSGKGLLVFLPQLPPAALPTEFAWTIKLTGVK
Put plainly: Inhibition of bovine epididymis alpha-L-fucosidase assessed as p-nitrophenol release at 1000 uM by spectrophotometrically. The method, boiled down:
as §2

A short description of assay [8]: Inhibition of Aspergillus niger amyloglucosidase assessed as glucose release by Glucose B-test. Summed up: as §1
The target of assay [9] is T4, Uncharacterized protein (Sus scrofa, UniProt I3LIR5).
T4 sequence (I3LIR5 whole entry): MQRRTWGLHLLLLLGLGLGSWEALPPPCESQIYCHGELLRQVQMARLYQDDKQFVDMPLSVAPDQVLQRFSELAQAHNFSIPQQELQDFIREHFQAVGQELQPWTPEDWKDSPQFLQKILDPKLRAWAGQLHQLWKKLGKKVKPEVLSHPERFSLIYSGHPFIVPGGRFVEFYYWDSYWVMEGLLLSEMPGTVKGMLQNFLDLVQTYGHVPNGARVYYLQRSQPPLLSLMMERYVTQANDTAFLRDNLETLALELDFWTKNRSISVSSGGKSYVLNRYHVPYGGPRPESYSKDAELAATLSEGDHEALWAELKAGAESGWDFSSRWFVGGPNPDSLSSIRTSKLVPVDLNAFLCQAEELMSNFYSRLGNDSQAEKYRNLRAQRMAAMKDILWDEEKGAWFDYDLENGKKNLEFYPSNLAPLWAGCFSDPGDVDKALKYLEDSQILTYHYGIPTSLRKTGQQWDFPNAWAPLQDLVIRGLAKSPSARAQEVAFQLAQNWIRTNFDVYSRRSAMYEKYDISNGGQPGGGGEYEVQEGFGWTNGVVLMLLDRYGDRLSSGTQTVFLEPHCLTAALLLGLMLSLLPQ
Put plainly: Inhibition of pig kidney trehalase assessed as p-nitrophenol release by spectrophotometrically.

For assay [10], the target named is Alpha-glucosidase MAL62 (Saccharomyces cerevisiae, UniProt P07265). Description: Inhibition of yeast maltase alpha-glucosidase assessed as glucose release by Glucose B-test.
Assay [11] is described as follows: Inhibition of yeast isomaltase alpha-glucosidase assessed as glucose release by Glucose B-test.
For assay [12], the system named is Oryza sativa. Description: Inhibition of rice alpha-glucosidase assessed as glucose release at 1000 uM by Glucose B-test. Summed up:
as §1

The target in assay [13] is Lysosomal alpha-glucosidase (Rattus norvegicus) (UniProt Q6P7A9). Put plainly: Inhibition of rat intestinal maltase assessed as glucose release at 1000 uM by Glucose B-test. Summed up:
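Enzyme source was brush border membranes prepared from rat small intestine. Maltase, sucrase and isomaltase activities were read with the matching disaccharide substrate at each enzyme's optimum pH, and liberated D-glucose was quantified colorimetrically by Glucose B-test.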

The target of assay [14] is T5, Sucrase-isomaltase, intestinal (Rattus norvegicus, UniProt P23739). Put plainly: Inhibition of rat intestinal sucrase assessed as glucose release by Glucose B-test.
Assay [15] addresses T5, Sucrase-isomaltase, intestinal. Description: Inhibition of rat intestinal isomaltase assessed as glucose release by Glucose B-test.
The species entered for assay [16] is Rattus norvegicus. Description: Inhibition of rat epididymis alpha-mannosidase assessed as p-nitrophenol release at 1000 uM by spectrophotometrically.
The target of assay [17] is T6, Beta-mannosidase (Rattus norvegicus) (UniProt Q4FZV0).
T6 sequence (whole entry): T1 sequence (Q4FZV0 whole entry)
Put plainly: Inhibition of rat epididymis beta-mannosidase assessed as p-nitrophenol release at 1000 uM by spectrophotometrically.

The target of assay [18] is Alpha-galactosidase (Coffea arabica, UniProt Q42656). Put plainly: Inhibition of coffee bean alpha-galactosidase assessed as p-nitrophenol release by spectrophotometrically. Summed up: as §2
The target of assay [19] is T7, Uncharacterized protein (Sus scrofa) (UniProt I3LIR5).
T7 sequence (whole entry): T4 sequence (I3LIR5 whole entry)
Put plainly: Inhibition of pig kidney trehalase assessed as p-nitrophenol release at 1000 uM by spectrophotometrically.

The term IC50 denotes the concentration that gives 50% inhibition. By inhibition is commonly meant the share of the control response that was lost under treatment.

Chain of Alpha-glucosidase MAL62 (P07265 whole entry): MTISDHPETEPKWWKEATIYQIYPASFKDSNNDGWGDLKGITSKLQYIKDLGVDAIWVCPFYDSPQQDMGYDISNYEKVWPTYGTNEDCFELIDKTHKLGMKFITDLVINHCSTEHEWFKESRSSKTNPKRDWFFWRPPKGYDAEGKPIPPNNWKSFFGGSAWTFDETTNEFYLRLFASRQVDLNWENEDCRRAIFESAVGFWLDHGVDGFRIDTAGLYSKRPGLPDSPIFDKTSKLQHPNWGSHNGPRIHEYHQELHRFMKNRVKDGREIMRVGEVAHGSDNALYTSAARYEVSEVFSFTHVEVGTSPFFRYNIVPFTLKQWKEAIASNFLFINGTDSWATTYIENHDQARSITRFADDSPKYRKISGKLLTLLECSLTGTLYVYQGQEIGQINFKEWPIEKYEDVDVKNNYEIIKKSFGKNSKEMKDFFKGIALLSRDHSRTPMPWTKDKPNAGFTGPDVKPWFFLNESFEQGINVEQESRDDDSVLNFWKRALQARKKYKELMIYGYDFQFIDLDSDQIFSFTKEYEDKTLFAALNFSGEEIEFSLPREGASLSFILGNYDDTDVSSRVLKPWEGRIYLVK
T5 sequence (P23739 1-1013 limits assumed): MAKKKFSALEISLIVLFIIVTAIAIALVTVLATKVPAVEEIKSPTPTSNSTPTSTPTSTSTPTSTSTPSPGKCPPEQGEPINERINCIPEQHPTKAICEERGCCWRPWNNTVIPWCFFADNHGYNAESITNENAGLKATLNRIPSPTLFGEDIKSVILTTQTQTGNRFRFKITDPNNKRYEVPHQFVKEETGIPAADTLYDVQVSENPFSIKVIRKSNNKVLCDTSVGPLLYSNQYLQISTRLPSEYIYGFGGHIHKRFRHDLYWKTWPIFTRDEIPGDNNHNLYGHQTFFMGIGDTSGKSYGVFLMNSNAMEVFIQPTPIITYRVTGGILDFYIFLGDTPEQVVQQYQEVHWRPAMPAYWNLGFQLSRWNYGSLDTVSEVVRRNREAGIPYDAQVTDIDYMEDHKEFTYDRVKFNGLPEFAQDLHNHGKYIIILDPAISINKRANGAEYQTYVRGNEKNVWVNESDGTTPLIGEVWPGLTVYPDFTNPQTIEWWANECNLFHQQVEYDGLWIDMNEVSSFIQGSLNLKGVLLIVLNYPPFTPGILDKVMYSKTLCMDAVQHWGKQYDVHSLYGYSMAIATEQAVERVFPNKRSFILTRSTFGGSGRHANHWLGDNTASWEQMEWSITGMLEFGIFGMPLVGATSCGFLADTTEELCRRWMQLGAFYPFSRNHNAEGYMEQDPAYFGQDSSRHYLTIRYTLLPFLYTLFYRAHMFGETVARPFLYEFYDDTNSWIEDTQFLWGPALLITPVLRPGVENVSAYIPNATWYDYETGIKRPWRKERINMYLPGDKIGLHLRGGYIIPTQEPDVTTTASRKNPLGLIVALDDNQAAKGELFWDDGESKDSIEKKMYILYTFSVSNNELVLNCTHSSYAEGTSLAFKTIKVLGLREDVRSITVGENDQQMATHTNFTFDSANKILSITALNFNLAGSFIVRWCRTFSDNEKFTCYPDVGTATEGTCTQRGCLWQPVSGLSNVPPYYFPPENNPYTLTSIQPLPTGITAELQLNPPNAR
T5 sequence (P23739 1014-1841 limits assumed): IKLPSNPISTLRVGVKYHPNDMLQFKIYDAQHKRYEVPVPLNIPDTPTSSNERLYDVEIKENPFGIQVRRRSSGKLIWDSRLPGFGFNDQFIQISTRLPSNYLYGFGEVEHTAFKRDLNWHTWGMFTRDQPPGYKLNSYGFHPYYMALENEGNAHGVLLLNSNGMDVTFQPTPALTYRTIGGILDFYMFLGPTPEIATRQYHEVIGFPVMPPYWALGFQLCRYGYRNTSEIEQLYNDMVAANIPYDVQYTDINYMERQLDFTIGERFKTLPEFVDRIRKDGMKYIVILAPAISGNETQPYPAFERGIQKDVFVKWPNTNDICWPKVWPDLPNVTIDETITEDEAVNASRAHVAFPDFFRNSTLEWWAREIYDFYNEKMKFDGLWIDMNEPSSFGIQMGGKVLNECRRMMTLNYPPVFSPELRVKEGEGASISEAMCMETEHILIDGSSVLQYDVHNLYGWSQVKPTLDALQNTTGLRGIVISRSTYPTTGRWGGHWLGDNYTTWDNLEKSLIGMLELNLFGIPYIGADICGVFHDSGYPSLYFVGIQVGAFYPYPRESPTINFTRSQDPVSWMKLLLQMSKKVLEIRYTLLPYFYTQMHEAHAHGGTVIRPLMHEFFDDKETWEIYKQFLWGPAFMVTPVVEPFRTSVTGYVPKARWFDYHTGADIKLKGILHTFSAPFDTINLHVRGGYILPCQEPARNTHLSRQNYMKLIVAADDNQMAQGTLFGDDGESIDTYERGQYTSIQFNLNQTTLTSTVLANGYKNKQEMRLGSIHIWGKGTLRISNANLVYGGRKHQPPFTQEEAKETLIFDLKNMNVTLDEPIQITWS
Chain of Lysosomal alpha-glucosidase (Rattus norvegicus) (Q6P7A9 whole entry): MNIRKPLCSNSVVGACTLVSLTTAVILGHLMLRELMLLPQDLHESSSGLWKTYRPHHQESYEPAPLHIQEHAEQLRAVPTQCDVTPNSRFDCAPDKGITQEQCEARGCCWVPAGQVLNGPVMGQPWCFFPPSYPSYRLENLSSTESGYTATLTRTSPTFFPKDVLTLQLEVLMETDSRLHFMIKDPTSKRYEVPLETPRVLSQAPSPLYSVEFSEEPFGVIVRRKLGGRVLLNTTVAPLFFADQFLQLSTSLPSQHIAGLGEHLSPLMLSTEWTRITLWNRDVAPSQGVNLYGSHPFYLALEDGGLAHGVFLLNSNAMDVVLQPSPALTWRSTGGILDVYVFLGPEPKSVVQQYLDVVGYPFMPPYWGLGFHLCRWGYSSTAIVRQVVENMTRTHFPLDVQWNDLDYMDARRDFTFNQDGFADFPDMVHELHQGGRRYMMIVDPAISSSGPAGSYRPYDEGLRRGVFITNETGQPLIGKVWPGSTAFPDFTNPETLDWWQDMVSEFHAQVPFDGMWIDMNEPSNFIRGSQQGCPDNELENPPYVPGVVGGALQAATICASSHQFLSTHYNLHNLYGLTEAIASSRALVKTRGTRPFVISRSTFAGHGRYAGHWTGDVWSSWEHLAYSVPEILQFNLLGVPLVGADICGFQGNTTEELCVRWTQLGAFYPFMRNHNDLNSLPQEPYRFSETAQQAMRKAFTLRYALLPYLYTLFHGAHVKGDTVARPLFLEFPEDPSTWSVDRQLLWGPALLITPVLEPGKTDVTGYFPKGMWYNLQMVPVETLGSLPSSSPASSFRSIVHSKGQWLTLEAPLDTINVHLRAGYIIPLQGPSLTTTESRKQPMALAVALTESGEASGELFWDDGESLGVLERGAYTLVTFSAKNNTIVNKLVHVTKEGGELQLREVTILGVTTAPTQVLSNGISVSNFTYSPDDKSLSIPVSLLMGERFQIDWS
Chain of Alpha-galactosidase (Q42656 whole entry): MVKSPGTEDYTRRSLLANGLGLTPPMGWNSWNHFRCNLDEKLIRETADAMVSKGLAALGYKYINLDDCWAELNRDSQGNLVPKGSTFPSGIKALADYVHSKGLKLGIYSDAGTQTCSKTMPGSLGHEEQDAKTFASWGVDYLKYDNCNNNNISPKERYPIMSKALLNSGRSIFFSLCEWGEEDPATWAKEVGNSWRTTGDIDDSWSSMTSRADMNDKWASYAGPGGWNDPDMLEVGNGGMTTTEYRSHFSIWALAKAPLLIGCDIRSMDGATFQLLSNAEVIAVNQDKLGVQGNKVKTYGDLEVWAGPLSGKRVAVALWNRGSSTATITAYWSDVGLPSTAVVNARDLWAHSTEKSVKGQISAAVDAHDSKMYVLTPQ
Chain of Alpha-galactosidase (Coffea arabica) (Q42656 16-378 limits assumed): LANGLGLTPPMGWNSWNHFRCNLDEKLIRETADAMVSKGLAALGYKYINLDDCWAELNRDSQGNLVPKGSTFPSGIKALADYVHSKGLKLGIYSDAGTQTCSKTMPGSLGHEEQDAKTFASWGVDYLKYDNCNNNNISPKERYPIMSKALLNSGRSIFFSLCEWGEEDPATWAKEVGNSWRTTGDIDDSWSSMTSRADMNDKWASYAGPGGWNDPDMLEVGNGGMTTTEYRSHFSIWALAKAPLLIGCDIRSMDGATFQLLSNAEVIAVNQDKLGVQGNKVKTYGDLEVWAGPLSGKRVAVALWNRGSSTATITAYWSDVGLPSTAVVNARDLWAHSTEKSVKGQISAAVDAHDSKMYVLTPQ

On to `OC[C@H]1NC[C@@H](O)[C@@H]1O`, for which the IC50 is 120 µM in assay [1]; 1.2 µM in assay [2]; 150 µM in [3]; 290 µM in [4]; 400 µM in [8]; 2.5 µM in assay [9]. Further, the IC50 in assay [10] was determined as 0.84 µM; in assay [11], 0.11 µM. Also, the inhibition in [5], in assay [6] and in [7] was < 50% each time.
As to `OCCN1C[C@@H](O)[C@H](O)[C@H]1CO`, the inhibition in assay [12], in [13], in [16], in [17], in assay [6] and in assay [7] was < 50% each time. Also, the inhibition in assay [19] is < 50%. Moreover, the IC50 turned out to be 290 µM in [2]; 250 µM in assay [14]; 84 µM in assay [15]; 700 µM in [18]; 620 µM in [8]; 78 µM in assay [10]. Moreover, the IC50 in [11] was found to be 12 µM.

These data come from ChEMBL document CHEMBL1148104, “New sugar-mimic alkaloids from the pods of Angylocalyx pynaertii” (J Nat Prod, 2002).
